High-throughput results (PubChem BioAssay)
Only some compounds are listed: those with a hit (about 3.5% of all), similar ones and a draw of the others.
MrgX1 antag – blocks BAM8-22 activation of human MrgX1 receptor; Q96LB2; 310,000 tested, 1.3% active; B-score at 10 µM; MRGX1-HEK293 calcium flux, Fluo-4, BAM8-22 antagonism; hits give low values;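 active means calcium-response B-score plate-corrected more than 3 library SD below zero, starting fluorescence within 5 deviations, no agonist response on first addition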;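 further: peak minus trough fluorescence over baseline after final BAM8-22 challenge near maximal dose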
Target sequence (Q96LB2 whole entry, looked up): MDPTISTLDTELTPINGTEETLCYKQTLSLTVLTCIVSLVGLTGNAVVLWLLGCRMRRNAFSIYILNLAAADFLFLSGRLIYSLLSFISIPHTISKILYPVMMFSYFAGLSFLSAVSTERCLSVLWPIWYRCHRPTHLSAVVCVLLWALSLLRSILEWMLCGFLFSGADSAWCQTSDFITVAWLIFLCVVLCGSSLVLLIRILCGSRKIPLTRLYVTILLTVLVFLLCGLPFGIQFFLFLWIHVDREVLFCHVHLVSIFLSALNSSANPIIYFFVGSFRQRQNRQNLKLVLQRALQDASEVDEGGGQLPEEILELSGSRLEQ
RGS4 inh – inhibitors of human RGS4; P49798; HEK293 M3R/RGS4 inducible, Fluo-4 calcium flux; hits give high values; triggered by carbachol at its EC20; B-score at 10 µM; 310,000 tested, 0.45% active; AID 463165;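 active means B-score, a plate-corrected calcium signal, over three deviations above library mean, with baseline fluorescence within five deviations of library mean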;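 further: RGS4 expression induced by doxycycline in cells with stable M3 receptor; B-score is computed from the integrated fluorescence ratio over baseline after carbachol; higher B-score means a larger calcium signal and so more RGS4 inhibition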
Target sequence (P49798 whole entry, looked up): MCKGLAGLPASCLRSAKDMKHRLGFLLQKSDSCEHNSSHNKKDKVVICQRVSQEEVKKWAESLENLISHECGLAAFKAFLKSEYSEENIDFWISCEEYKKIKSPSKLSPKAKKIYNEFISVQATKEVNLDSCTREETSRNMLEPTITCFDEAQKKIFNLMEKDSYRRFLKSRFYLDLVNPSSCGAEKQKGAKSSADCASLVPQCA
MrgX1 PAM – human MrgX1 positive allosteric modulation, primary screen. Q96LB2. MrgX1-HEK293, Fluo-4 calcium flux, FDSS; hits give high values. B-score at 10 µM. 310,000 tested, 0.63% active;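 active means plate-corrected calcium response at least 3 library SD above typical, normal starting fluorescence, not activating the receptor alone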;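 further: compound read alongside a low EC10 to EC30 dose of BAM8-22 agonist; peak minus trough fluorescence over baseline measured at the second addition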
MrgX1 agonist – human MrgX1 receptor agonism, primary screen | AID 588627 | B-score at 10 µM | Q96LB2 | 310,000 tested, 0.44% active | MrgX1-HEK293 cells, Fluo-4 calcium fluorescence, agonist mode; hits give high values;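 active means calcium response B-score plate-corrected fluorescence ratio at least 3 library SD, with starting fluorescence B-score inside 5 SD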
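Material: HEK293 cells stably expressing human MrgX1 receptor | Quantity: 15,000 cells per well | Times: Cells plated overnight, dye loaded 0.5 h 37 °C, 0.5 h room temperature | Measured by: Kinetic Fluo-4 NW fluorescence of intracellular calcium | Control set: Positive and negative controls per plate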
RGS4 act – RGS4 potentiation or activation; B-score at 10 µM; AID 463111; 310,000 tested, 0.92% active; HEK293 M3R/inducible RGS4, carbachol calcium flux Fluo4; hits give low values;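 active means B-score of the integrated calcium signal more than 4 SD below the library mean, with starting fluorescence not abnormally high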;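 further: negative B-score means reduced calcium response which marks RGS4 activation or potentiation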
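test system = HEK293 cells with stable M3R and inducible RGS4 | schedule = recording 10 s baseline at 1 Hz, 100 s post-agonist | technique = Fluo4-AM (2 µM) calcium-flux fluorescence, kinetic read | measure = Agonist-evoked peak-minus-minimum fluorescence over baseline, integrated ratio, B score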
RGS4 block valid – RGS4 inhibitor validation | shares compounds with RGS4 inh | HEK293 M3R/RGS4, carbachol calcium Fluo-4 fluorescence; carbachol added at its EC20; 0 = buffer wells, 100 = carbachol control | calcium response, % at 10 µM | 1,700 tested, 65% active | AID 492999;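 active means duplicate-averaged calcium response above the buffer-only control mean plus 5 SD of those controls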;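 further: integrated fluorescence ratio F max minus min over baseline F0; higher response in RGS4-induced cells means RGS4 inhibition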
RGS4 uninduced – counter-screen for RGS4 inhibitors: effect in non-induced cells; shares compounds with RGS4 inh; HEK293 M3R non-induced, carbachol calcium Fluo-4; submaximal (EC20) carbachol stimulus; buffer wells 0%, carbachol control wells 100%; activity (percent), % at 10 µM; 1,900 tested, 20% active; AID 493000; call rule not given here;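 further: RGS4 induction absent so cells express M3R without RGS4; higher means more calcium signal and flags a non-specific hit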
RGS4 inh ctr2 – second counter-screen for RGS4 inhibitors: non-induced cells without carbachol. shares compounds with RGS4 inh. HEK293 M3R/RGS4 non-induced, Fluo-4 calcium, no carbachol; normalised: buffer wells 0%, carbachol wells 100%. calcium response (agonist-mode artifact), % at 10 µM. 1,900 tested, 22% active. AID 493001;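 active means duplicate-averaged calcium rise in uninduced cells above buffer wells' mean plus 5 SD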
An asterisk follows results filed as active.

For CCOc1ccc(OCC)c(S(=O)(=O)n2cnc(C)c2)c1 the results were MrgX1 antag inactive, RGS4 inh inactive, MrgX1 PAM inactive, MrgX1 agonist inactive and RGS4 act inactive.
`Cc1ccc(-c2c(C(=O)N/N=C/c3ccsc3)nnn2-c2nonc2N)cc1` gave MrgX1 antag inactive, RGS4 inh inactive, MrgX1 PAM inactive, MrgX1 agonist inactive and RGS4 act inactive.
`O=C(Nc1ccc2oc(-c3cccc4ccccc34)nc2c1)c1ncn[nH]1` gave MrgX1 antag inactive, RGS4 inh inactive, MrgX1 PAM inactive, MrgX1 agonist inactive and RGS4 act inactive.
For NCC(c1ccccc1)c1c[nH]c2ccccc12 (stereo not drawn) the results were MrgX1 antag inactive, RGS4 inh inactive, MrgX1 PAM inactive, MrgX1 agonist inactive and RGS4 act inactive.
O=c1c2ccccc2nc2n1CCS2(=O)=O was read as MrgX1 antag inactive, RGS4 inh 6.2*, MrgX1 PAM inactive, MrgX1 agonist inactive, RGS4 act inactive, RGS4 block valid 26%*, RGS4 uninduced inactive and RGS4 inh ctr2 inactive.
`CCO[C@@H]1OC(C(=O)N2CCOCC2)=C[C@H](c2coc3ccccc3c2=O)[C@H]1CCCO` gave MrgX1 antag inactive, RGS4 inh inactive, MrgX1 PAM inactive, MrgX1 agonist inactive and RGS4 act inactive.
Nn1c(Nc2ccccc2)nc2sc3c(c2c1=O)CCCC3 was read as MrgX1 antag inactive, RGS4 inh inactive, MrgX1 PAM inactive, MrgX1 agonist inactive, RGS4 act inactive, RGS4 block valid inactive, RGS4 uninduced inactive and RGS4 inh ctr2 inactive.
`N#C/C(=C\c1cccc(Br)c1)C(=O)N1CCCCC1` gave MrgX1 antag inactive, RGS4 inh 6.5*, MrgX1 PAM inactive, MrgX1 agonist inactive, RGS4 act inactive, RGS4 block valid 25%*, RGS4 uninduced inactive and RGS4 inh ctr2 inactive.
For Cc1nc([N+](=O)[O-])cn1CC(=O)Nc1ccc([N+](=O)[O-])cc1 the results were MrgX1 antag inactive, RGS4 inh inactive, MrgX1 PAM inactive, MrgX1 agonist inactive and RGS4 act inactive.
For N#C/C(=C\c1cccs1)C(=O)c1ccccc1Cl the results were MrgX1 antag inactive, RGS4 inh 18*, MrgX1 PAM inactive, MrgX1 agonist inactive, RGS4 act inactive, RGS4 block valid 56%*, RGS4 uninduced inactive and RGS4 inh ctr2 8.5%*.
For O=C(O)CCC(=O)Nc1sc2c(c1C(=O)Nc1ccccc1)CCCCC2 the results were MrgX1 antag inactive, RGS4 inh 5.5*, MrgX1 PAM inactive, MrgX1 agonist inactive, RGS4 act inactive, RGS4 block valid 7.0%*, RGS4 uninduced 64%* and RGS4 inh ctr2 inactive.
For COc1ccc(/C=C/C(=O)NCC(=O)N=Nc2c(O)[nH]c3ccc([N+](=O)[O-])cc23)cc1 the results were MrgX1 antag inactive, RGS4 inh inactive, MrgX1 PAM inactive, MrgX1 agonist inactive and RGS4 act inactive.
COc1cc2c(cc1OC)-c1cc(Nc3ccccc3)nc(=O)n1CC2 was read as MrgX1 antag inactive, RGS4 inh inactive, MrgX1 PAM inactive, MrgX1 agonist inactive, RGS4 act inactive, RGS4 uninduced inactive and RGS4 inh ctr2 93%*.
For CCOC(=O)[C@@H]1[C@H]2COc3ccccc3[C@H]2N2C(=O)N(c3ccc(F)cc3)C(=O)[C@]12C the results were MrgX1 antag inactive, RGS4 inh inactive, MrgX1 PAM inactive, MrgX1 agonist inactive, RGS4 act inactive, RGS4 block valid inactive, RGS4 uninduced inactive and RGS4 inh ctr2 inactive.
For Cc1ccc2cc(CN(Cc3ccc4c(c3)OCO4)Cc3nnnn3Cc3ccco3)c(=O)[nH]c2c1 the results were MrgX1 antag inactive, RGS4 inh inactive, MrgX1 PAM inactive, MrgX1 agonist inactive, RGS4 act inactive, RGS4 block valid inactive, RGS4 uninduced inactive and RGS4 inh ctr2 8.5%*.
Cc1cc(N)n2nc(C)c(-c3ccc(Cl)cc3)c2n1 was read as MrgX1 antag inactive, RGS4 inh 7.8*, MrgX1 PAM inactive, MrgX1 agonist inactive, RGS4 act inactive, RGS4 block valid 10%*, RGS4 uninduced inactive and RGS4 inh ctr2 inactive.
Screening CCc1ccc(Nc2nnc(SCc3cc(=O)n4ccsc4n3)s2)cc1 returned MrgX1 antag inactive, RGS4 inh inactive, MrgX1 PAM inactive, MrgX1 agonist inactive and RGS4 act inactive.
For Cc1sc2nc(CN(Cc3ccccc3)C(=O)NC3CCCCC3)[nH]c(=O)c2c1C the results were MrgX1 antag inactive, RGS4 inh 5.1*, MrgX1 PAM inactive, MrgX1 agonist inactive, RGS4 act inactive, RGS4 block valid inactive, RGS4 uninduced inactive and RGS4 inh ctr2 inactive.
O=C1Nc2ccccc2/C1=C/c1ccc([N+](=O)[O-])cc1 was read as MrgX1 antag inactive, RGS4 inh 8.1*, MrgX1 PAM inactive, MrgX1 agonist inactive, RGS4 act inactive, RGS4 block valid inactive, RGS4 uninduced 30%* and RGS4 inh ctr2 inactive.
Cc1cc(C)cc(NC(=O)CSc2nc(=O)n(CCCN3CCOCC3)c3c2CCCC3)c1 was read as MrgX1 antag inactive, RGS4 inh inactive, MrgX1 PAM inactive, MrgX1 agonist inactive and RGS4 act inactive.
For Cc1c(Cl)cccc1-n1c(SCC(=O)N2CCC(C(=O)O)CC2)nnc1-c1ccncc1 the results were MrgX1 antag inactive, RGS4 inh inactive, MrgX1 PAM inactive, MrgX1 agonist inactive and RGS4 act inactive.
For CCCC(=O)N(C1CC(C)C(C#N)(C#N)C1(C#N)C#N)N(C)C (stereo not drawn) the results were MrgX1 antag inactive, RGS4 inh 7.7*, MrgX1 PAM inactive, MrgX1 agonist inactive, RGS4 act inactive, RGS4 block valid 30%*, RGS4 uninduced inactive and RGS4 inh ctr2 22%*.
